CXCR6 block – CXCR6 (human) receptor inhibition | inhibition, % at 20 µM | hit rate 0.36% among 360,000 | CHO-K1 PathHunter CXCR6 beta-arrestin, luminescence | AID 602244; in the data active = inhibition above about 34%, passing the limit was not always enough;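 note: antagonist mode with CXCL16 agonist at 10 nM final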
Beta2AR agonist – agonists of human beta-2 adrenergic receptor inducing internalization; P07550; Am2.2-beta2AR cells, FAP receptor internalization, flow cytometry; response, % (concentration not given with the values); hit rate 0.43% among 340,000; AID 504454;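 active = response above a set limit, near 3 SD of response in nonfluorescent compounds, cut at about 42% in these data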
Target sequence (P07550 whole entry, looked up): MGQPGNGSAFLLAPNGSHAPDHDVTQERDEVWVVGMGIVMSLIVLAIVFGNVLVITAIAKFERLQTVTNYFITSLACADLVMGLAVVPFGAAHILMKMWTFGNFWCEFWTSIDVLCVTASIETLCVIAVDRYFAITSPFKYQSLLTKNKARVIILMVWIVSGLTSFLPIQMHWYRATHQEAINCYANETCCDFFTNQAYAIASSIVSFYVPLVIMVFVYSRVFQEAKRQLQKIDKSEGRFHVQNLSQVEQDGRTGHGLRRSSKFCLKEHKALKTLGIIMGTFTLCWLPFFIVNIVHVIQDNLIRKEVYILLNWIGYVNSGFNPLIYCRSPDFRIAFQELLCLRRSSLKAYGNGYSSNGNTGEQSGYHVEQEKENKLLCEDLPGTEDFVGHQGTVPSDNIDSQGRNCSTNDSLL
APJ ag – APJ receptor agonism | CHO-K1 APJ PathHunter beta-arrestin, luminescence; 0% DMSO wells, 100% apelin | activation, % at 20 µM | hit rate 0.11% among 330,000 | AID 2520;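 active = activation more than six SD over the plate average, tested at 20 µM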
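system = engineered CHO-K1 APJ arrestin reporter cells | input = 1000 cells per well | timing = overnight seeding, 90 min compound at 25 °C, 1 h detection | measured by = enzyme-fragment complementation luminescence | read-out = beta-arrestin recruitment to APJ as agonist activity, luminescent signal | control set = negative DMSO alone, positive Apelin-13 at 10 nM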
APJ antagonist – blocks the human apelin receptor APJ; hit rate 0.32% among 330,000; AID 2521; inhibition, % at 20 µM; CHO-K1 APJ beta-arrestin complementation, luminescence; P35414;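 active = inhibition above about 40% at 20 µM, limit read from the data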;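 note: cells challenged with 10 nM apelin-13 agonist together with compound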
CCR6 antag – CCR6 (human) receptor antagonism; hit rate 0.49% among 340,000; CHO-K1 CCR6 PathHunter beta-arrestin, luminescence, CCL20-stimulated; inhibition, % at 20 µM; AID 493098;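 active = compounds whose inhibition of the agonist-driven luminescence signal at 20 µM reaches about 50%, limit read from the data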;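 note: cells stimulated with CCL20 at 14 nM final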
PfG6PD inh – PfG6PD (Plasmodium falciparum) enzyme inhibition. PfGluPho enzyme, NADPH resazurin-diaphorase fluorescence. inhibition, % at 20 µM. hit rate 0.78% among 350,000. AID 504690;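 active = inhibition reaching at least a set limit at 20 µM in the primary screen, cut at about 59% in these data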
Beta2AR ag CP1 – agonists of human beta-2 adrenergic receptor; AID 540358; Am2.2-beta2AR cells, FAP surface receptor, flow cytometry; hits give low values; shares compounds with Beta2AR agonist; hit rate 25% among 1,100; percent response (surface receptor), % at 10 µM;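 active = surface receptor percent response at or below 58%, roughly 3 SD from nonfluorescent compounds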
B2AR FAP counter – flagged in Am2.2 fluorescence counterscreen for beta-2AR agonists; shares compounds with Beta2AR agonist; Am2.2 cells, FAP fluorogen flow cytometry; hits give low values; calls only at 10 µM; 1,100 tested, under 10 active;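 active = percent response below a set limit in fluorescence channel 1 and below 50% in channel 8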
Hits are given with their value; i = inactive; nt = no result given; ! = a repeat was not active. Sampled rows, rich in hits. Any-hit rate of the full collection: about 1.7%.

SMILES	CXCR6 block	Beta2AR agonist	APJ ag	APJ antagonist	CCR6 antag	PfG6PD inh	Beta2AR ag CP1	B2AR FAP counter
CCC(NC(=O)c1cc(COc2cncc(Cl)c2)on1)c1ccc(C)cc1 (stereo unspecified)	i	i	i	i	i	i	i	i
CC(=O)N1CCN(C(=O)c2cc(S(=O)(=O)N(C)c3ccc(F)cc3)ccc2Cl)CC1	i	i	i	i	i	i	nt	nt
COc1ccc(OC)c(S(=O)(=O)N(C)CC(=O)N2CCN(c3ccccc3F)CC2)c1	i	i	i	i	i	i	i	i
Cc1ccc(C(=O)c2ccccc2C(=O)OCC(=O)N2C(C)CCCC2C)cc1 (stereo unspecified)	i	i	i	i	i	i	i	i
COC(=O)c1ccc(CN2CCC(Oc3ccc(C(=O)N4CCCCC4)cc3)CC2)cc1	i	i	i	i	i	i	i	i
CN[C@H]1CC[C@@H](c2ccc(Cl)c(Cl)c2)c2ccccc21	i	50!	i	i	i	i	i	i
CN1CCN(C(c2ccccn2)c2cc(Cl)c3cccnc3c2O)CC1 (stereo unspecified)	i	i	i	i	i	i	nt	nt
CC1(C2CC2)NC(=O)N(CC(=O)Nc2ccccc2F)C1=O (stereo unspecified)	i	i	i	i	i	i	nt	nt
CC(NCCC(c1ccccc1)c1ccccc1)c1ccccc1 (stereo unspecified)	i	i	i	i	i	i	i	i
Cn1c(SCC(=O)N/N=C/C=C/c2ccco2)nc2ccccc21	i	i	i	i	i	i	i	i
Cc1ccc(/C=C2\C(=O)ON=C2c2ccccc2)o1	i	i	i	i	i	i	nt	nt
CCOC(=O)C1CCN(C(=O)COC(=O)c2ccccc2C(=O)c2ccc(Cl)cc2)CC1	i	i	i	i	i	i	i	i
Cc1ccccc1N1CCN(c2ncnc3c2cnn3Cc2ccc(Cl)cc2)CC1	i	43.7	i	i	i	i	i	i
CC1CCN(c2ccc(-c3ccc(NC(=O)C(F)(F)F)cc3)nn2)CC1	i	i	i	i	i	i	nt	nt
NC(=N\N=Cc1ccccc1)/C(N)=N/N=Cc1ccccc1	i	nt	nt	nt	i	i	nt	nt
Cc1ccc(S(=O)(=O)N2CCOCC2)cc1NC(=O)c1cc(-c2ccccn2)nc2ccccc12	i	i	i	i	i	i	nt	nt
COc1ccc(OC)c(S(=O)(=O)N(C)CC(=O)N2CCN(c3ccc(F)cc3)CC2)c1	i	i	i	i	i	i	i	i
Cc1cc(C)n(-c2nc(NC(C)C)nc(NC(C)C)n2)n1	i	i	i	i	i	i	i	i
CCNc1nc(NCC)nc(-n2nc(C)cc2C)n1	i	i	i	i	i	i	i	i
CCOC(=O)c1ccc(N=c2sc(C(=O)OC)cc(=O)n2-c2ccc(C(=O)OCC)cc2)cc1	i	48.1	i	i	i	i	49.7	i
CCn1nc(C)c(CN2CCC(C(=O)Nc3cccc(-c4cccc(F)c4)c3)CC2)c1C	i	i	i	i	i	i	nt	nt
Cc1nn(Cc2ccccc2)c(N)c1-c1ccccc1	i	50	i	i	i	i	i	i
CC1CCN(C(C(=O)Nc2ccc3c(c2)OCO3)c2ccccc2)CC1 (stereo unspecified)	i	i	i	i	i	i	i	i
COc1ccc(OC)c(S(=O)(=O)N(C)CC(=O)N2CCN(c3cccc(Cl)c3)CC2)c1	i	i	i	i	i	i	i	i
O=C(CCC(=O)N1CCN(c2ccc(O)cc2)CC1)c1ccc(Br)cc1	nt	nt	i	i	nt	nt	nt	nt
SMILES	CXCR6 block	Beta2AR agonist	APJ ag	APJ antagonist	CCR6 antag	PfG6PD inh	Beta2AR ag CP1	B2AR FAP counter
CC1CCCN(C(C(=O)Nc2ccc3c(c2)OCO3)c2ccccc2)C1 (stereo unspecified)	i	i	i	i	i	i	i	i
CC(=O)Oc1ccc(C(=O)Nc2cccc(C(=O)c3cccc(NC(=O)c4ccc(OC(C)=O)cc4)c3)c2)cc1	i	57	i	i	i	i	i	i
CC(COc1ccccc1)NC(C)C(O)c1ccc(O)cc1 (stereo unspecified)	i	i	i	i	i	i	i	i
CC(C)CNS(=O)(=O)c1ccc(S(=O)(=O)N2CCC(N3CCCCC3)CC2)cc1	i	i	i	i	i	i	nt	nt
COC(=O)[C@@H](NC(=O)c1cc(COc2cncc(Cl)c2)on1)c1ccccc1	i	i	i	i	i	i	i	i
C[C@H](NCCc1ccc(O)cc1)[C@H](O)c1ccc(O)cc1	i	i	i	i	i	i	i	i
CCOC(=O)Cc1csc(NC(=O)CSc2nc(=O)[nH]c3c2CCCC3)n1	i	i	i	i	i	i	nt	nt
CCN(CC(=O)Nc1cc(Cl)ccc1C)C(=O)c1ccc(=O)n(Cc2ccccc2)n1	i	i	i	i	i	i	nt	nt
c1ccc(CCc2nn3c(-c4ccncc4)nnc3s2)cc1	i	i	i	i	i	i	nt	nt
CCCCCCCCCCOC(=O)Cn1c(COc2ccc(OC)cc2)[n+](C)c2ccccc21	i	i	i	i	i	i	i	i
CC1CCN(C(=O)COC(=O)c2ccccc2C(=O)c2ccccc2)CC1	i	i	i	i	i	i	i	i
CN(C)c1ccc(/C=C2\C(=N)N3N=C(CC(=O)N4CCCCC4)SC3=NC2=O)cc1	i	i	i	i	i	i	nt	nt
CCN(CC)c1ccc(NC(=O)c2cc(OC)cc(OC)c2)c(C)c1	i	55.2	i	i	i	i	i	i
Cn1c(=O)c2c(ncn2CC2OCCO2)n(C)c1=O	i	i	i	i	i	i	nt	nt
COc1cc(C(=O)COC(=O)c2ccncc2)cc(OC)c1OC	i	i	i	i	i	i	nt	nt
CNCC(O)COc1ccccc1 (stereo unspecified)	i	i	i	i	i	i	nt	nt
Cc1cc(NC(=O)CCN2C(=O)C3C4CCC(C4)C3C2=O)c(C)cc1Br (stereo unspecified)	i	i	i	i	i	i	nt	nt
Cc1ccc(S(=O)(=O)Nc2ccccc2)cc1[N+](=O)[O-]	i	i	nt	nt	i	i	nt	nt
CC(S(=O)(=O)c1ccccc1)S(=O)(=O)c1ccccc1	i	nt	nt	nt	nt	i	nt	nt
Cc1ccccc1OCC(=O)N(Cc1nnc(-c2ccc(Cl)cc2)o1)C(C)C	i	i	i	i	i	i	nt	nt
C[C@H](CO)N1C[C@H](C)[C@@H](CN(C)S(=O)(=O)c2ccc(C#N)cc2)OCc2cnnn2CCCC1=O	i	nt	nt	nt	nt	i	nt	nt
Oc1ccc(C[C@@H]2CNCCN2CCc2cc(C(F)(F)F)cc(C(F)(F)F)c2)cc1	i	79.7	i	i	i	i	i	i

From PubChem BioAssay
